Reference: ChEMBL document CHEMBL6071151, “Discovery of Inhibitors Targeting Protein-Protein Interaction between Bacterial RNA Polymerase and NusG as Novel Antimicrobials” (J Med Chem, 2024)
Calls of active or inactive are those of the source. No cut-off for these calls is given here.

Tests used:
[1] = test system: Staphylococcus saprophyticus; experiment: Antimicrobial activity against Staphylococcus saprophyticus ATCC 15305 assessed as reduction in microbial growth measured after 20 hrs by CLSI based broth microdilution method; assay type: functional
[2] = test system: Streptococcus pneumoniae; experiment: Antimicrobial activity against Streptococcus pneumoniae clinical isolate CUHK-X01 assessed as reduction in microbial growth measured after 20 hrs by CLSI based broth microdilution method; assay type: functional
[3] = test system: Streptococcus pneumoniae; experiment: Antimicrobial activity against Streptococcus pneumoniae ATCC 49619 assessed as reduction in microbial growth measured after 20 hrs by CLSI based broth microdilution method; assay type: functional
[4] = test system: Streptococcus agalactiae; experiment: Antimicrobial activity against Streptococcus agalactiae ATCC 12386 assessed as reduction in microbial growth measured after 20 hrs by CLSI based broth microdilution method; assay type: functional
[5] = test system: Bacillus subtilis; experiment: Antibacterial activity against Bacillus Subtilis assessed as bacterial transcription by measuring delocalization of GFP-tagged RpsB from cell poles towards midcell at 1 time MIC incubated for 30 mins by epifluorescence microscopy based analysis; assay type: functional, organism-based
Method in brief: (§1)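 B. subtilis reporter strains expressing GFP fusions, grown overnight on selective LB agar at 37 °C, then overnight in LB with selective antibiotic and xylose, 37 °C, 180 rpm. Cells mounted on 1.2% agarose, imaged by epifluorescence with 100×/1.45 oil objective, FITC (525/50) filter.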

[6] = test system: Bacillus subtilis; experiment: Antibacterial activity against Bacillus Subtilis assessed as bacterial transcription by measuring subcellular localization of MreB at 1 time MIC incubated for 30 mins by epifluorescence microscopy based analysis; assay type: functional, organism-based; method in brief: as §1
[7] = test system: Bacillus subtilis; experiment: Antibacterial activity against Bacillus Subtilis assessed as bacterial transcription by measuring delocalization of GFP-tagged RpsB at 1 time MIC incubated for 30 mins by epifluorescence microscopy based analysis; assay type: functional, organism-based; method in brief: as §1
[8] = test system: Enterobacter cloacae; experiment: Antimicrobial activity against Enterobacter cloacae ATCC 13047 assessed as reduction in microbial growth measured after 20 hrs by CLSI based broth microdilution method; assay type: functional
Method in brief: (§2)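 Broth microdilution per CLSI in cation-adjusted Mueller-Hinton broth. Two-fold serial dilutions from 256 to 0.25 μg/mL, inoculum about 5 × 10⁵ CFU/mL. Read after 20 h at 37 °C. MIC is the lowest concentration with no visible growth. Run in duplicate.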

[9] = test system: Enterococcus faecalis; experiment: Antimicrobial activity against Enterococcus faecalis ATCC 19433 assessed as reduction in microbial growth measured after 20 hrs by CLSI based broth microdilution method; assay type: functional; method in brief: as §2
[10] = test system: Klebsiella pneumoniae; experiment: Antimicrobial activity against Klebsiella pneumoniae ATCC 700603 assessed as reduction in microbial growth measured after 20 hrs by CLSI based broth microdilution method; assay type: functional; method in brief: as §2
[11] = test system: Streptococcus pneumoniae; experiment: Antimicrobial activity against Streptococcus pneumoniae clinical isolate CUHK-X03 assessed as reduction in microbial growth measured after 20 hrs by CLSI based broth microdilution method; assay type: functional
[12] = test system: Staphylococcus aureus; experiment: Antimicrobial activity against Staphylococcus aureus ATCC 29213 assessed as reduction in microbial growth measured after 20 hrs by CLSI based broth microdilution method; assay type: functional; method in brief: as §2
[13] = test system: Escherichia coli; experiment: Antimicrobial activity against Escherichia coli ATCC 25922 assessed as reduction in microbial growth measured after 20 hrs by CLSI based broth microdilution method; assay type: functional; method in brief: as §2
[14] = test system: Streptococcus pneumoniae; experiment: Antimicrobial activity against Streptococcus pneumoniae NP112 (NR-19213) assessed as reduction in microbial growth measured after 20 hrs by CLSI based broth microdilution method; assay type: functional
[15] = test system: Pseudomonas aeruginosa; experiment: Antimicrobial activity against Pseudomonas aeruginosa ATCC 27853 assessed as reduction in microbial growth measured after 20 hrs by CLSI based broth microdilution method; assay type: functional; method in brief: as §2
[16] = test system: Streptococcus pneumoniae; experiment: Antimicrobial activity against Streptococcus pneumoniae TCH8431 (HM-145) assessed as reduction in microbial growth measured after 20 hrs by CLSI based broth microdilution method; assay type: functional
[17] = test system: Staphylococcus epidermidis; experiment: Antimicrobial activity against Staphylococcus epidermidis ATCC 12228 assessed as reduction in microbial growth measured after 20 hrs by CLSI based broth microdilution method; assay type: functional
[18] = test system: Streptococcus pneumoniae; experiment: Antimicrobial activity against Streptococcus pneumoniae clinical isolate CUHK-X04 assessed as reduction in microbial growth measured after 20 hrs by CLSI based broth microdilution method; assay type: functional
[19] = test system: Acinetobacter baumannii; experiment: Antimicrobial activity against Acinetobacter baumannii ATCC 19606 assessed as reduction in microbial growth measured after 20 hrs by CLSI based broth microdilution method; assay type: functional; method in brief: as §2
[20] = test system: Streptococcus pneumoniae; experiment: Antimicrobial activity against Streptococcus pneumoniae clinical isolate CUHK-X02 assessed as reduction in microbial growth measured after 20 hrs by CLSI based broth microdilution method; assay type: functional
[21] = test system: Streptococcus pyogenes; experiment: Antimicrobial activity against Streptococcus pyogenes ATCC 19615 assessed as reduction in microbial growth measured after 20 hrs by CLSI based broth microdilution method; assay type: functional
[22] = test system: Staphylococcus aureus; experiment: Antimicrobial activity against Staphylococcus aureus ATCC 25923 assessed as reduction in microbial growth measured after 20 hrs by CLSI based broth microdilution method; assay type: functional; method in brief: as §2
[23] = Inhibition of Bacillus subtilis LgBiT-fused NusG/C-terminal SmBit fused […] CH protein-protein interaction using […] incubated for 20 mins by luminescence based analysis
Method in brief: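 Split-nanoluciferase competition assay with His-tagged proteins expressed in E. coli BL21(DE3) and Ni-purified. C-SmBiT-β'CH (250 nM in PBS) was preincubated with compound for 10 min at 37 °C. N-LgBiT-NusG (250 nM in PBS) was then added and incubated 10 min at 37 °C. Nano-Glo substrate was added and luminescence read. IC50 determined. Triplicate with technical repeats.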

MIC [8]	MIC [9]	MIC [10]	MIC [12]	MIC [13]	MIC [15]	MIC [19]	MIC [22]	Molecule	MIC [1]	MIC [2]	MIC [3]	MIC [4]	also measured
–	–	–	–	–	–	–	–	Cc1onc(-c2ccccc2)c1C(=O)N[C@@H]1C(=O)N2[C@@H]1SC(C)(C)[C@@H]2C(=O)O [OXACILLIN]	2 µg/mL	≤ 0.062 µg/mL	2 µg/mL	1 µg/mL	–
–	–	–	–	–	–	–	–	CN[C@H](CC(C)C)C(=O)N[C@H]1C(=O)N[C@@H](CC(N)=O)C(=O)N[C@H]2C(=O)N[C@H]3C(=O)N[C@H](C(=O)N[C@H](C(=O)O)c4cc(O)cc(O)c4-c4cc3ccc4O)[C@H](O)c3ccc(c(Cl)c3)Oc3cc2cc(c3O[C@@H]2O[C@H](CO)[C@@H](O)[C@H](O)[C@H]2O[C@H]2C[C@](C)(N)[C@H](O)[C@H](C)O2)Oc2ccc(cc2Cl)[C@H]1O [VANCOMYCIN]	2 µg/mL	0.5 µg/mL	1 µg/mL	1 µg/mL	–
–	–	–	–	–	–	–	–	O=C(N[C@H](CO)[C@H](O)c1ccc([N+](=O)[O-])cc1)C(Cl)Cl	–	–	–	–	Activity [5]: Active
–	–	–	–	–	–	–	–	CNC(C)[C@@H]1CC[C@@H](N)[C@@H](O[C@H]2[C@H](O)[C@@H](O[C@H]3OC[C@](C)(O)[C@H](NC)[C@H]3O)[C@H](N)C[C@@H]2N)O1.CN[C@@H]1[C@@H](O)[C@@H](O[C@@H]2[C@@H](O)[C@H](O[C@H]3O[C@H](C(C)N)CC[C@H]3N)[C@@H](N)C[C@H]2N)OC[C@]1(C)O.CN[C@@H]1[C@@H](O)[C@@H](O[C@@H]2[C@@H](O)[C@H](O[C@H]3O[C@H](CN)CC[C@H]3N)[C@@H](N)C[C@H]2N)OC[C@]1(C)O (some centres undefined)	≤ 0.062 µg/mL	32 µg/mL	32 µg/mL	64 µg/mL	–
–	–	–	–	–	–	–	–	CO[C@H]1/C=C/O[C@@]2(C)Oc3c(C)c(O)c4c(O)c(c(/C=N/N5CCN(C)CC5)c(O)c4c3C2=O)NC(=O)/C(C)=C\C=C\[C@H](C)[C@H](O)[C@@H](C)[C@@H](O)[C@@H](C)[C@H](OC(C)=O)[C@@H]1C	–	–	–	–	Activity [6]: Active; Activity [7]: Active
32 µg/mL	16 µg/mL	> 256 µg/mL	16 µg/mL	16 µg/mL	> 256 µg/mL	16 µg/mL	8 µg/mL	OC(CNCCNc1ccccc1C(F)(F)F)COc1ccc(C(F)(F)F)cc1 (centres undefined)	8 µg/mL	16 µg/mL	4 µg/mL	16 µg/mL	MIC [11]: 16 µg/mL; MIC [14]: 16 µg/mL; MIC [16]: 4 µg/mL; MIC [17]: 16 µg/mL; MIC [18]: 8 µg/mL; MIC [20]: 8 µg/mL; MIC [21]: 16 µg/mL
–	–	–	–	–	–	–	–	H-EGRVATSLREHIKLHN-OH	–	–	–	–	IC50 [23]: 195 µM
–	–	–	–	–	–	–	–	CN(C)[C@@H]1C(O)=C(C(N)=O)C(=O)[C@@]2(O)C(O)=C3C(=O)c4c(O)cccc4[C@@](C)(O)[C@H]3C[C@@H]12	–	–	–	–	Activity [5]: Active
> 256 µg/mL	64 µg/mL	> 256 µg/mL	32 µg/mL	64 µg/mL	> 256 µg/mL	64 µg/mL	64 µg/mL	OC(CNCCNc1ccc(C(F)(F)F)cn1)COc1ccc(C(F)(F)F)cc1 (centres undefined)	–	–	16 µg/mL	–	–
> 256 µg/mL	8 µg/mL	> 256 µg/mL	8 µg/mL	32 µg/mL	> 256 µg/mL	> 256 µg/mL	8 µg/mL	OC(CNCCSc1ccccc1C(F)(F)F)CSc1ccc(C(F)(F)F)cc1 (centres undefined)	4 µg/mL	8 µg/mL	4 µg/mL	8 µg/mL	MIC [11]: 4 µg/mL; MIC [14]: 8 µg/mL; MIC [16]: 4 µg/mL; MIC [17]: 4 µg/mL; MIC [18]: 8 µg/mL; MIC [20]: 8 µg/mL; MIC [21]: 8 µg/mL
